Values after ≈ are worked out from the molar mass of the structure shown.
Experiments:
[1] = system: Candida albicans; assay: Antifungal activity against Candida albicans ATCC 10231 incubated for 48 hrs under dark condition by broth microdilution method; assay type: functional; conditions: ATCC 10231, 48 h
How it was run: (§1)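 CLSI M27-A3 broth microdilution in RPMI-1640, DMSO ≤1%, compounds at 250-0.98 µg/mL final. Inoculum 1-5 × 10^3 CFU/mL. Incubated 48 h at 30 °C in a moist dark chamber, read at OD405. MIC80 and MIC50 taken from % inhibition dose-response curves (mean ± SEM, triplicate). Amphotericin B was the positive control.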

[2] = system: Cryptococcus neoformans; assay: Growth inhibition of Cryptococcus neoformans ATCC 32264 at 31.25 ug/ml incubated for 48 hrs under dark condition by broth microdilution method relative to control; assay type: functional; conditions: ATCC 32264, 48 h, read-out: GI
How it was run: (§2)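 CLSI M27-A3 broth microdilution in RPMI-1640, DMSO ≤1%. Inoculum 1-5 × 10^3 CFU/mL. Incubated 48 h at 30 °C, dark. % inhibition = 100 − (OD405 test − sterility control)/(OD405 growth control − sterility control), with growth and sterility control wells. Triplicate.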

[3] = system: Klebsiella pneumoniae; assay: Antibacterial activity against ESBL positive Klebsiella pneumoniae ATCC 700603 after 24 hrs by resazurin dye based microdilution assay; assay type: functional; conditions: Klebsiella pneumoniae, 700603, 24 h
How it was run: (§3)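 MIC taken as the lowest concentration giving visible inhibition and/or by resazurin (1 mg/mL). Gentamicin was the control. Run in duplicate, repeated at least three times.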

[4] = system: Klebsiella pneumoniae; assay: Antibacterial activity against carbapenemase positive Klebsiella pneumoniae BAA 1705 after 24 hrs by resazurin dye based microdilution assay; assay type: functional; conditions: BAA 1705, 24 h; how it was run: as §3
[5] = system: Leishmania panamensis; assay: Antileshmanial activity against EpiR/GFP fused Leishmania panamensis MHOM/CO/87/UA140 intracellular amastigotes infected in human […] cells after 72 hrs by flow cytometric method; assay type: functional, cell-based; conditions: MHOM/CO/87/UA140, 72 h
How it was run: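 PMA-treated U-937 cells (3 × 10^5 cells/mL) infected with stationary-phase GFP L. panamensis promastigotes (15:1), 3 h at 34 °C, then washed. After 24 h, compounds added at 50, 12.5, 3.125 and 0.78 µg/mL for 72 h at 37 °C. EC50 by Probit; triplicate, two experiments.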

[6] = system: Candida albicans; assay: Growth inhibition of Candida albicans ATCC 10231 at 7.8 ug/ml incubated for 48 hrs under dark condition by broth microdilution method relative to control; assay type: functional; conditions: ATCC 10231, 48 h, read-out: GI; how it was run: as §2
[7] = system: Cryptococcus neoformans; assay: Growth inhibition of Cryptococcus neoformans ATCC 32264 at 3.4 ug/ml incubated for 48 hrs under dark condition by broth microdilution method relative to control; assay type: functional; conditions: ATCC 32264, 48 h, read-out: GI
[8] = system: Staphylococcus aureus; assay: Antibacterial activity against methicillin-sensitive Staphylococcus aureus ATCC 25923 after 24 hrs by resazurin dye based microdilution assay; assay type: functional; conditions: ATCC 25923, 24 h; how it was run: as §3
[9] = system: Candida albicans; assay: Growth inhibition of Candida albicans ATCC 10231 at 125 ug/ml incubated for 48 hrs under dark condition by broth microdilution method relative to control; assay type: functional; conditions: ATCC 10231, 48 h, read-out: GI; how it was run: as §2
[10] = system: Pseudomonas aeruginosa; assay: Antibacterial activity against Pseudomonas aeruginosa ATCC 27853 after 24 hrs by resazurin dye based microdilution assay; assay type: functional; conditions: ATCC 27853, 24 h; how it was run: as §3
[11] = system: Candida albicans; assay: Growth inhibition of Candida albicans ATCC 10231 at 250 ug/ml incubated for 48 hrs under dark condition by broth microdilution method relative to control; assay type: functional; conditions: ATCC 10231, 48 h, read-out: GI; how it was run: as §2
[12] = system: Trypanosoma cruzi; assay: Antitrypanosomal activity against Trypanosoma cruzi Tulahuen intracellular amastigote harboring LacZ infected in human U937 cells after 72 hrs by CPRG/Nonidet reagent based spectrophotometric method; assay type: functional, cell-based; conditions: U-937, 72 h
How it was run: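 U-937 cells at 2.5 × 10^5 cells/mL in RPMI-1640 with 10% serum and 0.1 µg/mL PMA were infected with β-galactosidase-transfected Tulahuen epimastigotes at 5 parasites per cell. Infected cells were exposed to 50, 12.5, 3.125 and 0.78 µg/mL for 72 h. CPRG (100 uM) and 0.1% Nonidet P-40 were added for 3 h, read at 570 nm. EC50 by Probit. Triplicate, at least two experiments; benznidazole as reference.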

[13] = system: Escherichia coli; assay: Antibacterial activity against Escherichia coli ATCC 25922 after 24 hrs by resazurin dye based microdilution assay; assay type: functional; conditions: ATCC 25922, 24 h; how it was run: as §3
[14] = system: Cryptococcus neoformans; assay: Growth inhibition of Cryptococcus neoformans ATCC 32264 at 15.62 ug/ml incubated for 48 hrs under dark condition by broth microdilution method relative to control; assay type: functional; conditions: ATCC 32264, 48 h, read-out: GI; how it was run: as §2
[15] = system: Plasmodium falciparum; assay: Antiplasmodial activity against chloroquine-sensitive Plasmodium falciparum 3D7 assessed as reduction in parasitic LDH activity after 48 hrs by Malstat reagent based […] method; assay type: functional; conditions: 3D7, 48 h
How it was run: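 Unsynchronized P. falciparum 3D7 at 0.5% parasitemia and 1% hematocrit in RPMI with 3% Albumax II. Exposed to 100, 25, 6.25 and 1.56 µg/mL for 48 h at 37 °C under 90% N2/5% CO2/5% O2. After three freeze-thaw cycles, LDH measured with Malstat and NBT/PES, 1 h in the dark, read at 650 nm. IC50 by Probit; triplicate, ≥2 experiments.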

[16] = system: Staphylococcus aureus; assay: Antibacterial activity against methicillin-resistant Staphylococcus aureus ATCC 43300 after 24 hrs by resazurin dye based microdilution assay; assay type: functional; conditions: ATCC 43300, 24 h
How it was run: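 Broth microdilution in Mueller Hinton broth, inoculum 5 × 10^5 – 8 × 10^5. Compound stocks diluted in MHB with 5% DMSO and 0.1% Tween 80. Incubation 24 h at 35-37 °C. MIC is the lowest concentration with visible growth inhibition and/or by resazurin (1 mg/mL) read-out. Gentamicin as control. Run in duplicate, replicated at least three times.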

[17] = system: Candida albicans; assay: Growth inhibition of Candida albicans ATCC 10231 at 62.5 ug/ml incubated for 48 hrs under dark condition by broth microdilution method relative to control; assay type: functional; conditions: ATCC 10231, 48 h, read-out: GI; how it was run: as §2
[18] = system: Candida albicans; assay: Growth inhibition of Candida albicans ATCC 10231 at 3.4 ug/ml incubated for 48 hrs under dark condition by broth microdilution method relative to control; assay type: functional; conditions: ATCC 10231, 48 h, read-out: GI
[19] = system: Neisseria gonorrhoeae; assay: Antibacterial activity against beta lactamase positive Neisseria gonorrhoeae ATCC 31426 by oxidase test; assay type: functional
How it was run: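 Agar dilution MIC on GC agar with 1% isovitalex containing increasing compound concentrations. Plates inoculated with about 1×10^4 CFU (5 µL). MIC is the lowest concentration that inhibited growth, with growth confirmed by oxidase test. Run in duplicate, repeated at least three times.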

[20] = system: Staphylococcus aureus; assay: Antibacterial activity against vancomycin-intermediate Staphylococcus aureus after 24 hrs by resazurin dye based microdilution assay; assay type: functional; how it was run: as §3
[21] = system: Cryptococcus neoformans; assay: Growth inhibition of Cryptococcus neoformans ATCC 32264 at 125 ug/ml incubated for 48 hrs under dark condition by broth microdilution method relative to control; assay type: functional; conditions: ATCC 32264, 48 h, read-out: GI; how it was run: as §2
[22] = system: Cryptococcus neoformans; assay: Antifungal activity against Cryptococcus neoformans ATCC 32264 incubated for 48 hrs under dark condition by broth microdilution method; assay type: functional; conditions: ATCC 32264, 48 h; how it was run: as §1
[23] = system: Cryptococcus neoformans; assay: Growth inhibition of Cryptococcus neoformans ATCC 32264 at 250 ug/ml incubated for 48 hrs under dark condition by broth microdilution method relative to control; assay type: functional; conditions: ATCC 32264, 48 h, read-out: GI; how it was run: as §2
[24] = system: Candida albicans; assay: Growth inhibition of Candida albicans ATCC 10231 at 31.25 ug/ml incubated for 48 hrs under dark condition by broth microdilution method relative to control; assay type: functional; conditions: ATCC 10231, 48 h, read-out: GI; how it was run: as §2
[25] = system: Candida albicans; assay: Growth inhibition of Candida albicans ATCC 10231 at 15.62 ug/ml incubated for 48 hrs under dark condition by broth microdilution method relative to control; assay type: functional; conditions: ATCC 10231, 48 h, read-out: GI; how it was run: as §2
[26] = system: Cryptococcus neoformans; assay: Growth inhibition of Cryptococcus neoformans ATCC 32264 at 7.8 ug/ml incubated for 48 hrs under dark condition by broth microdilution method relative to control; assay type: functional; conditions: ATCC 32264, 48 h, read-out: GI; how it was run: as §2
[27] = system: Cryptococcus neoformans; assay: Growth inhibition of Cryptococcus neoformans ATCC 32264 at 62.5 ug/ml incubated for 48 hrs under dark condition by broth microdilution method relative to control; assay type: functional; conditions: ATCC 32264, 48 h, read-out: GI; how it was run: as §2
[28] = system: U-937; assay: Cytotoxicity against human U937 cells after 72 hrs by MTT assay; assay type: cell-based; conditions: u-937, 72 h
How it was run: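 Exponentially growing U-937 at 1 × 10^5 cells/mL in RPMI-1640 with 10% FBS were exposed to 200, 50, 12.5 and 3.125 µg/mL for 72 h at 37 °C, 5% CO2. MTT for 3 h, stopped with isopropanol/SDS, formazan read at 570 nm, blank-corrected. LC50 by Probit from % viability against untreated cells. Triplicate, at least two independent experiments.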

SMILES	MIC50 [1]	MIC80 [1]	inhibition of growth at 31.25 µg/mL [2]	MIC [3]	MIC [4]	EC50 [5]	inhibition of growth at 7.8 µg/mL [6]	inhibition of growth at 3.4 µg/mL [7]	MIC [8]	inhibition of growth at 125 µg/mL [9]	MIC [10]	inhibition of growth at 250 µg/mL [11]	EC50 [12]	MIC [13]	inhibition of growth at 15.62 µg/mL [14]	EC50 [15]	MIC [16]	inhibition of growth at 62.5 µg/mL [17]	inhibition of growth at 3.4 µg/mL [18]	MIC [19]	also measured
COc1ccc(C2=NN(c3cc(Cl)cc(Cl)c3)C(c3cccc(Nc4ccnc5cc(Cl)ccc45)c3)C2)cc1 (stereo not given)	≥ 250 µg/mL	≥ 250 µg/mL	3.09%	> 1000 µg/mL	> 1000 µg/mL	12.6 µg/mL (≈ 22 µM)	1.72%	0%	> 1000 µg/mL	10.3%	> 1000 µg/mL	27.9%	31 µg/mL (≈ 54.1 µM)	> 1000 µg/mL	2.11%	10.4 µg/mL (≈ 18.1 µM)	> 1000 µg/mL	9.34%	1.02%	> 1000 µg/mL	MIC [20]: > 1000 µg/mL; inhibition of growth at 125 µg/mL [21]: 10.2%; MIC50 [22]: ≥ 250 µg/mL; MIC80 [22]: ≥ 250 µg/mL; inhibition of growth at 250 µg/mL [23]: 43%; inhibition of growth at 31.25 µg/mL [24]: 5.03%; inhibition of growth at 15.62 µg/mL [25]: 1.75%; inhibition of growth at 7.8 µg/mL [26]: 0%; inhibition of growth at 62.5 µg/mL [27]: 6.18%; LC50 [28]: > 200 µg/mL
O=CN1N=C(c2ccc(Br)cc2)CC1c1cccc(Nc2ccnc3cc(Cl)ccc23)c1 (stereo not given)	250 µg/mL (≈ 494 µM)	≥ 250 µg/mL	44.5%	> 1000 µg/mL	> 1000 µg/mL	2.41 µg/mL (≈ 4.76 µM)	8.36%	24.2%	> 1000 µg/mL	31.4%	> 1000 µg/mL	58.7%	1.24 µg/mL (≈ 2.45 µM)	> 1000 µg/mL	44.2%	15.7 µg/mL (≈ 31 µM)	> 1000 µg/mL	25.3%	5.76%	> 1000 µg/mL	MIC [20]: > 1000 µg/mL; inhibition of growth at 125 µg/mL [21]: 60.9%; MIC50 [22]: 62.5 µg/mL (≈ 124 µM); MIC80 [22]: 250 µg/mL (≈ 494 µM); inhibition of growth at 250 µg/mL [23]: 100%; inhibition of growth at 31.25 µg/mL [24]: 19.2%; inhibition of growth at 15.62 µg/mL [25]: 13%; inhibition of growth at 7.8 µg/mL [26]: 39.1%; inhibition of growth at 62.5 µg/mL [27]: 53.5%; LC50 [28]: 0.6 µg/mL (≈ 1.19 µM)
Clc1ccc2c(Nc3cccc(C4CC(c5ccccc5)=NN4c4ccccc4)c3)ccnc2c1 (stereo not given)	250 µg/mL (≈ 526 µM)	≥ 250 µg/mL	20.4%	> 1000 µg/mL	> 1000 µg/mL	22.7 µg/mL (≈ 47.7 µM)	5.03%	9.75%	> 1000 µg/mL	32.4%	> 1000 µg/mL	53%	39.2 µg/mL (≈ 82.5 µM)	> 1000 µg/mL	18.4%	13.4 µg/mL (≈ 28.1 µM)	> 1000 µg/mL	20.1%	3.1%	> 1000 µg/mL	MIC [20]: > 1000 µg/mL; inhibition of growth at 125 µg/mL [21]: 26.5%; MIC50 [22]: 250 µg/mL (≈ 526 µM); MIC80 [22]: ≥ 250 µg/mL; inhibition of growth at 250 µg/mL [23]: 52.3%; inhibition of growth at 31.25 µg/mL [24]: 11%; inhibition of growth at 15.62 µg/mL [25]: 8.69%; inhibition of growth at 7.8 µg/mL [26]: 13.6%; inhibition of growth at 62.5 µg/mL [27]: 20.5%; LC50 [28]: > 200 µg/mL

Source: ChEMBL document CHEMBL4038284, “Synthesis of novel quinoline-based 4,5-dihydro-1H-pyrazoles as potential anticancer, antifungal, antibacterial and antiprotozoal agents” (Eur J Med Chem, 2017)
